Source: PMC6850403 (Clinical Pharmacology in Drug Development, 2019)
Where two headings read alike, the source gives them in different places.

Tests used:
[1] = format: in vivo, human; conditions: for clearance: CL; for half-life: t½
Method in brief: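 Open-label, randomized 2-period, 2-sequence crossover in 12 healthy volunteers, fasted ≥10 h. Single 100 mg oral tablet with water to 240 mL, or 50 mg IV (1 mg/mL over 1.25 h). Plasma sampled 0–96 h and assayed by HPLC-MS/MS (LLOQ 3 ng/mL). Noncompartmental analysis used: CL/F = dose/AUC0‐∞. Log dose-normalized AUCs fitted by linear mixed-effect model; ratios exponentiated with 90% CI.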

[2] = Safety and tolerability evaluation in the absolute bioavailability study; format: in vivo, human
Method in brief: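 Healthy subjects in a randomized crossover each received a single 100 mg oral tablet and a single 50 mg IV infusion over 1.25 h, fasted. Recorded as AEs: adverse drug reactions, illnesses with onset during study, exacerbation of previous illness, clinically significant physical-examination changes and abnormal objective test findings. Vital signs, ECG and laboratory parameters were monitored.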

Human mass balance = format: in vivo; conditions: urine, po, 100 mg
[3] = Hepatic extraction estimate, well-stirred model; design: species or system human; conditions: hepatic blood flow of 87 L/h
[4] = once daily (QD), patients with advanced myeloid malignancies; cited from earlier work
[5] = cited from earlier work
[6] = tested on: cytochrome P450 (CYP) 3A4/5; conditions: preclinical studies; cited from earlier work
[7] = single 100‐mg dose; cited from earlier work
[8] = weakly basic drug; cited from earlier work
human blood = conditions: parenteral formulation, in vitro; cited from earlier work
[9] = parenteral formulation, rabbit; cited from earlier work
[10] = cited from earlier work; remark: listed apart in the source
[11] = cited from earlier work; remark: listed apart in the source
[12] = in vitro data and data from the ADME study; cited from earlier work
[13] = 100 mg oral tablet, single dose, fasted
[14] = human, plasma, iv, 50 mg, arithmetic mean ± SD, 50 mg IV, single dose, fasted
[15] = human, plasma, iv, 50 mg, geometric mean (geometric CV, %), 50 mg IV, single dose, fasted
[16] = human, plasma, po, 100 mg, arithmetic mean ± SD, 100 mg oral tablet, single dose, fasted

## CN1CC[C@@H](NC(=O)Nc2ccc(C#N)cc2)C[C@@H]1c1nc2ccccc2[nH]1 [Glasdegib]
[1]; 50 mg IV
  AUC0‐last(dn), dose normalized geometric mean from the statistical model: 96.98 ng·h/mL/mg
  AUC0‐∞(dn), dose normalized geometric mean from the statistical model: 98.90 ng·h/mL/mg
  Intersubject variability in CL, %CV of the geometric mean: 38%
[1]; 50 mg IV, single dose, fasted
  t½, arithmetic mean ± SD: 13.78 ± 2.97 h
[1]; 100 mg oral tablet
  AUC0‐last(dn), dose normalized geometric mean from the statistical model: 74.88 ng·h/mL/mg
  AUC0‐∞(dn), dose normalized geometric mean from the statistical model: 76.28 ng·h/mL/mg
  Intersubject variability in CL/F, %CV of the geometric mean: 38%
[1]; [13]
  CL/F, arithmetic mean ± SD: 13.87 ± 4.51 L/h
  CL/F, geometric mean (geometric CV, %): 13.10 (38) L/h
  t½, arithmetic mean ± SD: 14.26 ± 2.45 h
[1]; 100 mg oral tablet, single dose, fasted, listed as glasdegib
  CL/F, arithmetic mean ± SD: 13.87 L/h
[1]; human, plasma, iv, 50 mg
  Tmax: 1.27 h
[1]; human, plasma, iv, 50 mg, AUC0‐last, arithmetic mean ± SD, 50 mg IV, single dose, fasted
  AUC: 5120 ± 2160 ng·h/mL
[1]; human, plasma, iv, 50 mg, AUC0‐last, geometric mean (geometric CV, %), 50 mg IV, single dose, fasted
  AUC: 4780 ng·h/mL
[1]; human, plasma, iv, 50 mg, AUC0‐∞, arithmetic mean ± SD, 50 mg IV, single dose, fasted
  AUC: 5220 ± 2210 ng·h/mL
[1]; human, plasma, iv, 50 mg, AUC0‐∞, geometric mean (geometric CV, %), 50 mg IV, single dose, fasted
  AUC: 4880 ng·h/mL
[1]; [14]
  clearance: 181 mL/min
  Cmax: 687 ± 197 ng/mL
  half-life: 13.8 h
[1]; [15]
  clearance: 171 mL/min
  Cmax: 665 ng/mL
[1]; human, plasma, oral, Absolute oral bioavailability, arithmetic mean ± SD, arithmetic mean ratios, without logarithmic transformation, of AUC0‐∞(dn) oral to IV
  bioavailability: 78.5 ± 12.8%
[1]; human, plasma, po, 100 mg
  Tmax: 1.52 h
[1]; human, plasma, po, 100 mg, AUC0‐last, arithmetic mean ± SD, 100 mg oral tablet, single dose, fasted
  AUC: 7990 ± 3310 ng·h/mL
[1]; human, plasma, po, 100 mg, AUC0‐last, geometric mean (geometric CV, %), 100 mg oral tablet, single dose, fasted
  AUC: 7490 ng·h/mL
[1]; human, plasma, po, 100 mg, AUC0‐∞, arithmetic mean ± SD, 100 mg oral tablet, single dose, fasted
  AUC: 8160 ± 3440 ng·h/mL
[1]; human, plasma, po, 100 mg, AUC0‐∞, geometric mean (geometric CV, %), 100 mg oral tablet, single dose, fasted
  AUC: 7630 ng·h/mL
[1]; [16]
  Cmax: 684 ± 155 ng/mL
  half-life: 14.3 h
[1]; human, plasma, po, 100 mg, geometric mean (geometric CV, %), 100 mg oral tablet, single dose, fasted
  Cmax: 668 ng/mL
[2]; following 50 mg IV administration
  AEs reported: No AEs were reported
[2]; following 100 mg oral tablet, 1 mild and 1 moderate, in 2 subjects
  Number of AEs reported: 2
[2]; single 100‐mg oral and 50‐mg IV doses, healthy subjects
  Tolerability: generally safe and well tolerated
[2]; treatment period 1 day 10, after oral 100 mg
  Peak ALT elevation, subject with moderate AE: 3 × upper limit of normal
Human mass balance
  dose excreted: ≥ 49%
[3]
  Hepatic extraction: < 0.3
[4]
  Maximum tolerated dose as a single agent: 400 mg
[5]; QD, patients with advanced solid tumor
  Maximum tolerated dose: 320 mg
[5]; single dose of 320 mg, patients with advanced tumors
  Tolerability: well tolerated
[6]
  Metabolizing enzyme: primarily metabolized by cytochrome P450 (CYP) 3A4/5
[7]
  Effect of proton‐pump inhibitors on glasdegib PK: do not have a clinically relevant effect
[8]
  Solubility, pH dependence: decreasing solubility as pH increases
Human blood
  Hemolysis in human blood: did not suggest that glasdegib was the cause of hemolysis in human blood
[9]
  Local vascular tissue irritation: did not suggest that glasdegib was the cause of hemolysis in human blood and/or local vascular tissue irritation
[10]
  Administered parent dose recovered in the feces: 19.5%
  Contribution of the glucuronidation pathway via UGT1A9 to elimination: only minor
  Major route of elimination: primarily through CYP3A4 oxidation
  Mean plasma renal clearance: 1.97 L/h
[11]; oral solution compared to instant‐release tablet
  Impact of disintegration and dissolution on absorption kinetics: do not appear to impact the absorption kinetics
[11]; single 100‐mg oral dose, 100‐mg maleate immediate release tablet, healthy subjects
  Geometric mean Cmax: 775.3 ng/mL
[12]
  Plasma to whole blood partitioning: < 1

## [^14C]glasdegib
[10]; single oral dose of 100‐mg/100‐µCi, 6 healthy volunteers
  Mean recovery of radioactivity in urine (as parent and metabolites): 49%
